According to ChEMBL document CHEMBL1134236, “Anti-MRSA cephems. Part 1: C-3 substituted thiopyridinium derivatives” (Bioorg Med Chem Lett, 2001):
Values after ≈ are worked out from the molar mass of the structure shown.

Key:
[1] = system: Staphylococcus aureus; assay: Minimum inhibitory concentration against methicillin-resistant Staphylococcus aureus (MRSA) A27223; format: functional
How it was run: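 Broth microdilution per NCCLS in Mueller-Hinton broth with 2% NaCl. Inoculum about 5×10⁵ CFU/mL, incubated at 35 °C for 24 h. MIC is the lowest drug concentration that inhibits all visible growth.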

[2] = system: Staphylococcus aureus; assay: Minimum inhibitory concentration against methicillin-resistant Staphylococcus aureus (MRSA) A27223 in the presence of 50% calf serum.; format: functional
How it was run: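 NCCLS broth MIC in Mueller-Hinton broth with 2% NaCl plus 50% calf serum. Inoculum about 5×10⁵ CFU/mL, incubated at 35 °C for 24 h. Read as the lowest concentration with no visible growth.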

[3] = system: Staphylococcus aureus; assay: Dose required for protective activity against methicillin-resistant Staphylococcus aureus (MRSA) A27223 in mouse following i.m. administration.; details: im, read-out: PD50

Row | Structure (SMILES) | MIC [1] [µg/mL] | MIC [2] [µg/mL] | ED50 [3] [mg/kg]
1 | Cc1cc(SCC2=C(C(=O)[O-])N3C(=O)[C@@H](NC(=O)CSc4cc(Cl)ccc4Cl)[C@H]3SC2)cc(CCC(=O)O)[n+]1CCO | 2 (≈ 2.97 µM) | 4 | 8.4
2 | C[n+]1ccc(SCC2=C(C(=O)[O-])N3C(=O)[C@@H](NC(=O)CSc4cc(Cl)ccc4Cl)[C@H]3SC2)cc1CCCC(=O)O | 4 (≈ 6.22 µM) | 8 | 5.2
3 | NCCC[n+]1ccc(SCC2=C(C(=O)O)N3C(=O)[C@@H](NC(=O)CSc4cc(Cl)nc(Cl)c4)[C@H]3SC2)cc1CCCC(=O)O.O=C(O)C(F)(F)F.O=C([O-])C(F)(F)F | 2 | 4 | 4.3
4 | Cc1cc(SCC2=C(C(=O)[O-])N3C(=O)[C@@H](NC(=O)CSc4cc(Cl)ccc4Cl)[C@H]3SC2)cc(CCC(=O)O)[n+]1-c1cccc(O)c1 | 4 (≈ 5.55 µM) | 8 | > 25
5 | Cc1cc(SCC2=C(C(=O)[O-])N3C(=O)[C@@H](NC(=O)CSc4cc(Cl)ccc4Cl)[C@H]3SC2)cc(CCC(=O)O)[n+]1CCc1cccs1 | 4 (≈ 5.41 µM) | 8 | > 23
6 | Cc1cc(SCC2=C(C(=O)[O-])N3C(=O)[C@@H](NC(=O)CSc4cc(Cl)ccc4Cl)[C@H]3SC2)cc(CCC(=O)O)[n+]1Cc1cccs1 | 4 (≈ 5.52 µM) | 8 | > 23
7 | Cc1cc(SCC2=C(C(=O)[O-])N3C(=O)[C@@H](NC(=O)CSc4cc(Cl)ccc4Cl)[C@H]3SC2)cc(CCc2ccc(Cl)s2)[n+]1CC[C@@H](O)C(=O)O | 8 (≈ 9.96 µM) | 8 | > 23
8 | Cc1cc(SCC2=C(C(=O)[O-])N3C(=O)[C@@H](NC(=O)CSc4cc(Cl)ccc4Cl)[C@H]3SC2)cc(CCc2ccccc2)[n+]1CCS(=O)(=O)O | 2 (≈ 2.6 µM) | 4 | > 25
9 | CSCCC[n+]1c(C)cc(SCC2=C(C(=O)[O-])N3C(=O)[C@@H](NC(=O)CSc4cc(Cl)ccc4Cl)[C@H]3SC2)cc1CCC(=O)O | 2 (≈ 2.79 µM) | 4 | > 25
